The list is not random: actives were taken first. Their share in the collection is about 1.8%.
HTRA1 inhibitor: HTRA1 (human) protease inhibition | Q92743 | recombinant HTRA1, FP-rhodamine activity-based probe, fluorescence polarization | inhibition, % at 5.96 µM | 340,000 tested, 0.5% active; in the data active means inhibition above about 36%;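 further: 0% = enzyme with DMSO and 100% = wells lacking enzyme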
Target sequence (Q92743 whole entry, looked up): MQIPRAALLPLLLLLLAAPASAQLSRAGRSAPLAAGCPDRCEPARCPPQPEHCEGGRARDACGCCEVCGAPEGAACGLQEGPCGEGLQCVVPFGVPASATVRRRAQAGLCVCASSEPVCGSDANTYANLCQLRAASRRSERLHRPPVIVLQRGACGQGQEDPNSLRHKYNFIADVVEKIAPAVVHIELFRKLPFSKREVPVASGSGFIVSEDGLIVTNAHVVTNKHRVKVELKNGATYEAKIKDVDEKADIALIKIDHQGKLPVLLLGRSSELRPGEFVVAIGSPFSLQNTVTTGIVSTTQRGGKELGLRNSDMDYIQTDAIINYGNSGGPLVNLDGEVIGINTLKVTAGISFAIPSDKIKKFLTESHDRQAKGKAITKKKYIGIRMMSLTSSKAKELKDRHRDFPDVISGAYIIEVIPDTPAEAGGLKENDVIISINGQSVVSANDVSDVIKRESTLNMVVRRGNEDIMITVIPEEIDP
SIAE primary: human SIAE inhibition, primary screen; Q9HAT2; SIAE FP-Rh probe binding, fluorescence polarization; inhibition, % at 9.66 µM; 370,000 tested, 0.69% active; AID 1053197;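 active means inhibition above a cutoff: mean of compounds within the control limits plus 3 SD of those, cut at about 17% in these data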;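 further: 0% = plate median of compound wells and 100% = probe without SIAE protein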
ABHD4 inh: ABHD4 (mouse) inhibition, primary FP screen. purified mABHD4, FP-Rh probe fluorescence polarization. inhibition, % at 8.92 µM. 370,000 tested, 0.54% active. Q8VD66. AID 720543;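 active means inhibition exceeding the mean over every tested compound plus 3 SD, cut at about 30% in these data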;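 further: 0% = plate median of compound wells and 100% = S159A mutant with DMSO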
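Material: mouse ABHD4 enzyme, wild type; Benchmarks: S159A mutant high control, sample median low control; Buffer or medium: HEPES pH 7.0, NaCl, Pluronic buffer; Signal: fluorescence polarization; Read-out: percent inhibition of probe binding, normalized to plate controls; Timing: pre-incubation 45 min, probe exposure 60 min, at 25 °C; Dosing: 8.92 µM, single dose.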
TCR-CD3 inh: inhibitors of human TCR-CD3 interaction. TAMRA-labeled TCR probe fluorescence, biochemical. AID 651800. inhibition, % at 9.4 µM. 360,000 tested, 0.37% active; in the data active means inhibition above about 19%;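 further: recombinant mutant TCR 2C K166C tagged with TAMRA read by polarization; 0% = receptor in buffer alone and 100% = receptor with positive control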
DDE Tn7 FP inh: inhibitors of Tn7 peptide binding to human fibrin DD(E) | FP displacement of FITC-Tn7 peptide from fibrin DD(E); 0% = median of compound wells per plate | P02675 | 370,000 tested, 0.13% active | AID 720508 | inhibition, % at 8.3 µM;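 active means inhibition above the mean of compounds falling within the control limits plus 3 SD of them, cut at about 14% in these data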;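 further: 0% = plate median of compound wells and 100% = 10 µM Aha-Tn7 peptide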
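assay system = human clot-derived fibrin DD(E) complex | quantity = Fibrin-DD(E) at 2 µM final | timing = 10 min preincubation, 3 h with tracer, room temperature | signal = fluorescence polarization | measure = percent inhibition | benchmarks = high control wells with 10 µM unlabelled Aha-Tn7 peptide (full inhibition) | replicates = singlicate testing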
DDE Tn6 FP inh: DD(E)-Tn6 binding inhibition, primary FP screen | AID 720509 | P02675 | 370,000 tested, 0.21% active | Fibrin DD(E) TRITC-Tn6 fluorescence polarization displacement | inhibition, % at 8.3 µM;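 active means inhibition above a per-campaign cutoff: mean of compounds within control limits plus 3 SD, cut at about 15% in these data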;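 further: 0% = median of all compound wells on the plate and 100% = blocking peptide control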
ABHD4 confirm: confirmation of mouse ABHD4 inhibitors. shares compounds with ABHD4 inh. inhibition, % at 8.92 µM. AID 720658. 1,800 tested, 55% active. purified mABHD4, FP-Rh probe fluorescence polarization;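 active means mean inhibition across replicates above the hit cutoff set in the primary screen, cut at about 30% in these data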;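 further: 0% = wild-type ABHD4 with DMSO and 100% = catalytically dead S159A mutant with DMSO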
The depositor's hits bear a star.

CO[C@H]1C=CO[C@@]2(C)Oc3c(C)c(O)c4c(O)c(c(C=NN5CCN(C)CC5)c(O)c4c3C2=O)NC(=O)C(C)=CC=C[C@H](C)[C@H](O)[C@@H](C)[C@@H](O)[C@@H](C)[C@H](OC(C)=O)[C@@H]1C was read as HTRA1 inhibitor 34, SIAE primary 10, ABHD4 inh 33*, TCR-CD3 inh -6, DDE Tn7 FP inh -5, DDE Tn6 FP inh -2 and ABHD4 confirm 10.
For Cc1cccc(-n2ccc(=O)c(C(=O)Nc3ccc(S(=O)(=O)Nc4nccs4)cc3)n2)c1 the results were HTRA1 inhibitor -6, SIAE primary -27, ABHD4 inh 6, TCR-CD3 inh 2, DDE Tn7 FP inh 6 and DDE Tn6 FP inh -3.
`O=C(CSc1nncn1-c1ccccn1)Nc1cccc(Cl)c1` gave HTRA1 inhibitor 4, SIAE primary 0, ABHD4 inh -2, TCR-CD3 inh -5, DDE Tn7 FP inh 4 and DDE Tn6 FP inh -6.
CC1SC(=S)N(c2ccc(N(C)C)cc2)C1=O (configuration not stated) was read as HTRA1 inhibitor 29, SIAE primary 10, ABHD4 inh 33*, TCR-CD3 inh 1, DDE Tn7 FP inh 6, DDE Tn6 FP inh 4 and ABHD4 confirm 25.
For Cc1ccc(N2NC(=O)/C(=C/c3ccc(-c4ccc(Cl)c(C(=O)O)c4)o3)C2=O)cc1C the results were HTRA1 inhibitor 8, SIAE primary 5, ABHD4 inh 12, TCR-CD3 inh -7, DDE Tn7 FP inh 1 and DDE Tn6 FP inh -2.
Screening Cc1ccc(CN2CCN(/N=C/c3ccc(C(=O)O)cc3)CC2)cc1 returned HTRA1 inhibitor 2, SIAE primary 2, ABHD4 inh -5, TCR-CD3 inh 5, DDE Tn7 FP inh -4 and DDE Tn6 FP inh 3.
`CCCC1=Nc2cc(C(=O)N3CCCC3)ccc2Sc2ccc(C)cc21` gave HTRA1 inhibitor -37, SIAE primary -5, ABHD4 inh 32*, TCR-CD3 inh 0, DDE Tn7 FP inh 2, DDE Tn6 FP inh 1 and ABHD4 confirm 27.
For Cc1cc(-c2nc3cccnc3s2)ccc1NS(=O)(=O)c1cccs1 the results were HTRA1 inhibitor -13, SIAE primary -4, ABHD4 inh 46*, TCR-CD3 inh -1, DDE Tn7 FP inh 3, DDE Tn6 FP inh -2 and ABHD4 confirm -2.
For O=C(OC12CCCN(C1)/C(=C/c1cccc(Cl)c1)C2)c1ccco1 (configuration not stated) the results were SIAE primary 0, ABHD4 inh -11, DDE Tn7 FP inh -3 and DDE Tn6 FP inh 1.
For CC(=O)Nc1cc(NC(C)=O)cc(C(=O)OCC(=O)c2ccc3c(c2)NC(=O)CO3)c1 the results were HTRA1 inhibitor -3, SIAE primary -4, ABHD4 inh 46*, TCR-CD3 inh -2, DDE Tn7 FP inh -7, DDE Tn6 FP inh -6 and ABHD4 confirm 7.
CCCC(=O)Nc1nc(C)c(-c2csc(Nc3cc(OC)ccc3OC)n2)s1 was read as HTRA1 inhibitor 30, SIAE primary 3, ABHD4 inh 32*, TCR-CD3 inh 0, DDE Tn7 FP inh -2, DDE Tn6 FP inh -6 and ABHD4 confirm 58*.
For O=C(N1CCC(Cc2ccccc2)CC1)n1ncc(C(O)(c2ccccc2)c2ccccc2)n1 the results were SIAE primary -3, ABHD4 inh 77*, DDE Tn7 FP inh -2, DDE Tn6 FP inh 2 and ABHD4 confirm 69*.
O=C(NCCc1csc(-c2ccccc2)n1)c1ccc(Br)o1 was read as HTRA1 inhibitor -12, SIAE primary -1, ABHD4 inh 2, TCR-CD3 inh 3, DDE Tn7 FP inh 1 and DDE Tn6 FP inh 5.
Screening C/C=C/COC(=O)c1[nH]c2c(c1C)C(=O)CC(c1ccco1)C2 (configuration not stated) returned HTRA1 inhibitor -10, SIAE primary 3, ABHD4 inh 32*, TCR-CD3 inh -2, DDE Tn7 FP inh 7, DDE Tn6 FP inh -2 and ABHD4 confirm -14.
Screening O=S(=O)(c1ccc(NC(=S)N/N=C/c2ccc(O)c(O)c2)cc1)N1CCOCC1 returned HTRA1 inhibitor 35, SIAE primary -4, ABHD4 inh 31*, TCR-CD3 inh 8, DDE Tn7 FP inh 5, DDE Tn6 FP inh -1 and ABHD4 confirm 21.
Screening Nc1ccc(O)cc1C(=O)OCC(=O)C12CC3CC(CC(C3)C1)C2 returned HTRA1 inhibitor 26, SIAE primary 7, ABHD4 inh 52*, TCR-CD3 inh -6, DDE Tn7 FP inh -3, DDE Tn6 FP inh -1 and ABHD4 confirm 35*.

Compound activity deposited in PubChem BioAssay by The Scripps Research Institute Molecular Screening Center.
